For 48 compounds, IC50 results are on record in ChEMBL document CHEMBL3112486, “Novel class of benzoic acid ester derivatives as potent PDE4 inhibitors for inhaled administration in the treatment of respiratory diseases” (J Med Chem, 2014).

Bounds are passed on as bounds.

The target of experiment [1] is T1, Phosphodiesterase 4 (Homo sapiens, UniProt P27815+Q08499+Q07343+Q08493). The experiment in a line: Inhibition of PDE4 activity in human PBMC assessed as inhibition of LPS-induced TNFalpha release after 18 hrs by ELISA. In short, it runs like this: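 Human PBMCs plated at 10^5 cells/well in RPMI 1640 without phenol red plus 10% FBS, at 37 °C, 5% CO2. Compound added at 10^-15 to 10^-6 M (final DMSO 0.2%), with E. coli LPS at 3 ng/mL final, for 18 h. TNFα in supernatant measured by paired-antibody ELISA. IC50 from four-parameter logistic nonlinear regression, reported with 95% confidence intervals.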

The target of experiment [2] is T1, Phosphodiesterase 4. As to the kind of experiment: Inhibition of PDE4 isolated from human U937 cells assessed as […] by LANCE assay. Format: cell-free. Particulars: u-937.

Regarding `CS(=O)(=O)Nc1ccc(C(=O)O[C@@H](Cc2c(Cl)c[n+]([O-])cc2Cl)c2ccc(OC(F)F)c(OCC3CC3)c2)cc1CO`, the IC50 on Phosphodiesterase 4 [1] is reported as 1.05 nM; at Phosphodiesterase 4 [2], 0.03 nM.
For `O=C(O[C@@H](Cc1c(Cl)c[n+]([O-])cc1Cl)c1ccc(OC(F)F)c(OCC2CC2)c1)c1ccc(C(=O)O)c(OCC2CC2)c1`, in that order: 0.3 nM and 0.05 nM.
As to `O=C(O/C(=C\c1c(Cl)cncc1Cl)c1ccc(OC(F)F)c(OCC2CC2)c1)c1ccc(OC(F)F)c(OCC2CC2)c1`, at Phosphodiesterase 4 [2], the IC50 is given as 1.18 nM.
`COc1ccc(C(=O)O[C@@H](Cc2c(Cl)c[n+]([O-])cc2Cl)c2ccc(OC(F)F)c(OCC3CC3)c2)cc1NC(C)=O`: the IC50 at Phosphodiesterase 4 [1] is reported as 0.67 nM; at Phosphodiesterase 4 [2], 0.08 nM.
For `COc1ccc(NS(C)(=O)=O)cc1C(=O)O[C@@H](Cc1c(Cl)c[n+]([O-])cc1Cl)c1ccc(OC(F)F)c(OCC2CC2)c1`, the IC50 is reported as 0.89 nM at Phosphodiesterase 4 [1] and 0.04 nM on Phosphodiesterase 4 [2].
For `COc1cc(NS(C)(=O)=O)ccc1C(=O)O[C@@H](Cc1c(Cl)c[n+]([O-])cc1Cl)c1ccc(OC(F)F)c(OCC2CC2)c1`, in that order: 0.43 nM and 0.06 nM.
Taken in the same sequence, the figures for `CS(=O)(=O)Nc1cc(OCC2CC2)cc(C(=O)O[C@@H](Cc2c(Cl)c[n+]([O-])cc2Cl)c2ccc(OC(F)F)c(OCC3CC3)c2)c1` were 0.92 nM and 0.06 nM.
Taken in the same sequence, the figures for `COc1ccc(C(=O)O[C@@H](Cc2c(Cl)c[n+]([O-])cc2Cl)c2ccc(OC(F)F)c(OCC3CC3)c2)cc1OC` were 0.12 nM and 0.07 nM.
For the compound `O=C(O[C@H](Cc1c(Cl)c[n+]([O-])cc1Cl)c1ccc(OC(F)F)c(OCC2CC2)c1)c1ccc(OC(F)F)c(OCC2CC2)c1`, the IC50 at Phosphodiesterase 4 [2] is recorded as 2.43 nM.
On to `N#Cc1ccc(C(=O)O[C@@H](Cc2c(Cl)c[n+]([O-])cc2Cl)c2ccc(OC(F)F)c(OCC3CC3)c2)cc1`, for which the IC50 at Phosphodiesterase 4 [1] worked out at 2.1 nM; on Phosphodiesterase 4 [2] it was 0.41 nM.
For `CCCC(=O)OC(Cc1c(Cl)cncc1Cl)c1ccc(OC(F)F)c(OCC2CC2)c1` (racemic), the IC50 at Phosphodiesterase 4 [2] is on record as 1.74 nM.
As to `Cc1ccc(C(=O)O[C@@H](Cc2c(Cl)c[n+]([O-])cc2Cl)c2ccc(OC(F)F)c(OCC3CC3)c2)cc1NS(C)(=O)=O`, the results for the IC50 at Phosphodiesterase 4 [1] and at Phosphodiesterase 4 [2] were 0.96 nM and 0.03 nM, respectively.
For `O=C(O[C@@H](Cc1c(Cl)c[n+]([O-])cc1Cl)c1ccc(OC(F)F)c(OCC2CC2)c1)c1ccc([N+](=O)[O-])c(OCC2CC2)c1`, in that order: 0.69 nM and 0.21 nM.
Taken in the same sequence, the figures for `COc1ccc(C(=O)O[C@@H](Cc2c(Cl)c[n+]([O-])cc2Cl)c2ccc(OC(F)F)c(OCC3CC3)c2)cc1NS(C)(=O)=O` were 0.06 nM and 0.04 nM.
Taken in the same sequence, the figures for `COc1ccc(C(=O)O[C@@H](Cc2c(Cl)c[n+]([O-])cc2Cl)c2ccc(OC(F)F)c(OCC3CC3)c2)cc1Oc1ccccc1` were 1.36 nM and 0.21 nM.
Consider `COc1cccc(NS(C)(=O)=O)c1C(=O)O[C@@H](Cc1c(Cl)c[n+]([O-])cc1Cl)c1ccc(OC(F)F)c(OCC2CC2)c1`, for which the results for the IC50 on Phosphodiesterase 4 [1] and on Phosphodiesterase 4 [2] were over 60 nM and 6.83 nM, respectively.
For `[O-][n+]1cc(Cl)c(C[C@H](O)c2ccc(OC(F)F)c(OCC3CC3)c2)c(Cl)c1`, in that order: 479 nM and 9.44 nM.
As for `O=C(O[C@H](Cc1c(Cl)cncc1Cl)c1ccc(OC(F)F)c(OCC2CC2)c1)c1ccc(OC(F)F)c(OCC2CC2)c1`, the concentration for half-maximal inhibition (IC50) on Phosphodiesterase 4 [2] was 44 nM.
On to `O=C(O[C@@H](Cc1c(Cl)c[n+]([O-])cc1Cl)c1ccc(OC(F)F)c(OCC2CC2)c1)c1ccc(OC(F)F)c(OCC2CC2)c1`, for which the results for the 50% inhibitory concentration (IC50) on Phosphodiesterase 4 [1] and on Phosphodiesterase 4 [2] were 1.1 nM and 0.22 nM, respectively.
For `COc1cc(C(=O)O[C@@H](Cc2c(Cl)c[n+]([O-])cc2Cl)c2ccc(OC(F)F)c(OCC3CC3)c2)ccc1NS(C)(=O)=O`, in that order: 0.38 nM and 0.06 nM.
For `O=C(O[C@@H](Cc1c(Cl)c[n+]([O-])cc1Cl)c1ccc(OC(F)F)c(OCC2CC2)c1)c1ccc(O)c(OCC2CC2)c1`, in that order: 0.85 nM and 0.04 nM.
For `O=C(O[C@@H](Cc1c(Cl)c[n+]([O-])cc1Cl)c1ccc(OC(F)F)c(OCC2CC2)c1)c1ccc(Cl)cc1`, in that order: 1.85 nM and 0.16 nM.
Consider `O=C(CCCc1ccccc1)OC(Cc1c(Cl)cncc1Cl)c1ccc(OC(F)F)c(OCC2CC2)c1` (racemic), for which, on Phosphodiesterase 4 [2], the half-maximal inhibitory concentration (IC50) was 1.34 nM.
Consider `COc1ccc(C(=O)O[C@@H](Cc2c(Cl)c[n+]([O-])cc2Cl)c2ccc(OC(F)F)c(OCC3CC3)c2)c(NS(C)(=O)=O)c1`, for which the IC50 was over 60 nM on Phosphodiesterase 4 [1] and 0.73 nM at Phosphodiesterase 4 [2].
For `CN(C)c1ccc(C(=O)O[C@@H](Cc2c(Cl)c[n+]([O-])cc2Cl)c2ccc(OC(F)F)c(OCC3CC3)c2)cc1OCC1CC1`, in that order: 0.63 nM and 0.31 nM.
`COc1ccc(C(=O)O[C@@H](Cc2c(Cl)c[n+]([O-])cc2Cl)c2ccc(OC(F)F)c(OCC3CC3)c2)cc1O`: the 50% inhibitory concentration (IC50) on Phosphodiesterase 4 [1] came to 0.75 nM; at Phosphodiesterase 4 [2], 0.08 nM.
For `CNS(=O)(=O)c1cc(C(=O)O[C@@H](Cc2c(Cl)c[n+]([O-])cc2Cl)c2ccc(OC(F)F)c(OCC3CC3)c2)ccc1OC`, in that order: 0.25 nM and 0.03 nM.
Regarding `O=C(O[C@@H](Cc1c(Cl)c[n+]([O-])cc1Cl)c1ccc(OC(F)F)c(OCC2CC2)c1)c1ccccc1`, the IC50 at Phosphodiesterase 4 [1] was determined as 1.71 nM; on Phosphodiesterase 4 [2], 0.072 nM.
Take `CC(=O)Nc1ccc(C(=O)O[C@@H](Cc2c(Cl)c[n+]([O-])cc2Cl)c2ccc(OC(F)F)c(OCC3CC3)c2)cc1OCC1CC1`: the figures for the IC50 on Phosphodiesterase 4 [1] and on Phosphodiesterase 4 [2] were 0.21 nM and 0.24 nM, respectively.
Taken in the same sequence, the figures for `COc1ccc(C(=O)O[C@@H](Cc2c(Cl)c[n+]([O-])cc2Cl)c2ccc(OC(F)F)c(OCC3CC3)c2)cc1OCC1CC1` were 0.04 nM and 0.05 nM.
Regarding `O=C(OC(Cc1c(Cl)cncc1Cl)c1ccc(OC(F)F)c(OCC2CC2)c1)c1ccccc1` (racemic), the IC50 at Phosphodiesterase 4 [2] is recorded as 1.14 nM.
With `CS(=O)(=O)Nc1cccc(C(=O)O[C@@H](Cc2c(Cl)c[n+]([O-])cc2Cl)c2ccc(OC(F)F)c(OCC3CC3)c2)c1OCC1CC1`, the IC50 at Phosphodiesterase 4 [1] is recorded as 1.31 nM; on Phosphodiesterase 4 [2], 0.18 nM.
Taken in the same sequence, the figures for `CS(=O)(=O)Nc1ccc(OCC2CC2)c(C(=O)O[C@@H](Cc2c(Cl)c[n+]([O-])cc2Cl)c2ccc(OC(F)F)c(OCC3CC3)c2)c1` were 4.9 nM and 0.4 nM.
Regarding `CS(=O)(=O)Nc1ccc(C(=O)O[C@@H](Cc2c(Cl)c[n+]([O-])cc2Cl)c2ccc(OC(F)F)c(OCC3CC3)c2)cc1`, the concentration for half-maximal inhibition (IC50) on Phosphodiesterase 4 [1] is recorded as 0.13 nM; on Phosphodiesterase 4 [2], 0.05 nM.
For `Cc1ccc(C(=O)O[C@@H](Cc2c(Cl)c[n+]([O-])cc2Cl)c2ccc(OC(F)F)c(OCC3CC3)c2)cc1`, in that order: 0.66 nM and 0.1 nM.
As for `CS(=O)(=O)Nc1ccc(C(=O)O[C@@H](Cc2c(Cl)c[n+]([O-])cc2Cl)c2ccc(OC(F)F)c(OCC3CC3)c2)cc1OCc1ccccc1`, the half-inhibitory concentration (IC50) on Phosphodiesterase 4 [1] was 0.99 nM; on Phosphodiesterase 4 [2], 0.56 nM.
With `COc1ccc(C(=O)O[C@@H](Cc2c(Cl)c[n+]([O-])cc2Cl)c2ccc(OC(F)F)c(OCC3CC3)c2)cc1OC(C)=O`, the IC50 was found to be 0.96 nM at Phosphodiesterase 4 [1] and 0.05 nM on Phosphodiesterase 4 [2].
Taken in the same sequence, the figures for `COc1ccc(NS(C)(=O)=O)c(C(=O)O[C@@H](Cc2c(Cl)c[n+]([O-])cc2Cl)c2ccc(OC(F)F)c(OCC3CC3)c2)c1` were over 60 nM and 0.4 nM.
For `O=C(O[C@@H](Cc1c(Cl)c[n+]([O-])cc1Cl)c1ccc(OC(F)F)c(OCC2CC2)c1)c1ccc(C(F)(F)F)cc1`, in that order: 21 nM and 0.2 nM.
For the compound `O=C(Cc1ccccc1)OC(Cc1c(Cl)cncc1Cl)c1ccc(OC(F)F)c(OCC2CC2)c1` (racemic), the IC50 at Phosphodiesterase 4 [2] is 1.06 nM.
As for `COc1cc(NS(C)(=O)=O)cc(C(=O)O[C@@H](Cc2c(Cl)c[n+]([O-])cc2Cl)c2ccc(OC(F)F)c(OCC3CC3)c2)c1`, the results for the IC50 on Phosphodiesterase 4 [1] and at Phosphodiesterase 4 [2] were 0.13 nM and 0.17 nM, respectively.
For `CS(=O)(=O)Nc1cc(C(=O)O[C@@H](Cc2c(Cl)c[n+]([O-])cc2Cl)c2ccc(OC(F)F)c(OCC3CC3)c2)ccc1OCC1CC1`, the IC50 is 0.12 nM on Phosphodiesterase 4 [1] and 0.13 nM on Phosphodiesterase 4 [2].
Taken in the same sequence, the figures for `Nc1ccc(C(=O)O[C@@H](Cc2c(Cl)c[n+]([O-])cc2Cl)c2ccc(OC(F)F)c(OCC3CC3)c2)cc1OCC1CC1` were 0.11 nM and 0.09 nM.
Consider `O=C(O[C@@H](Cc1c(Cl)cncc1Cl)c1ccc(OC(F)F)c(OCC2CC2)c1)c1ccc(OC(F)F)c(OCC2CC2)c1`, for which the IC50 on Phosphodiesterase 4 [2] is reported as 1.9 nM.
In the case of `CS(=O)(=O)Nc1ccc(C(=O)O[C@@H](Cc2c(Cl)c[n+]([O-])cc2Cl)c2ccc(OC(F)F)c(OCC3CC3)c2)c(OCC2CC2)c1`, the values for the IC50 at Phosphodiesterase 4 [1] and at Phosphodiesterase 4 [2] were 1.96 nM and 0.26 nM, respectively.
Take `O=C(O[C@@H](Cc1c(Cl)c[n+]([O-])cc1Cl)c1ccc(OC(F)F)c(OCC2CC2)c1)c1ccc(NS(=O)(=O)C2CC2)c(OCC2CC2)c1`: the IC50 on Phosphodiesterase 4 [1] was 0.34 nM; on Phosphodiesterase 4 [2], 0.15 nM.
Turning to `CC(=O)OC(Cc1c(Cl)cncc1Cl)c1ccc(OC(F)F)c(OCC2CC2)c1` (racemic), on Phosphodiesterase 4 [2], the IC50 is reported as 4.09 nM.
Take `O=C(O[C@@H](Cc1c(Cl)c[n+]([O-])cc1Cl)c1ccc(OC(F)F)c(OCC2CC2)c1)c1ccc(CO)c(OCC2CC2)c1`: the 50% inhibitory concentration (IC50) worked out at 0.69 nM on Phosphodiesterase 4 [1] and 0.08 nM at Phosphodiesterase 4 [2].
